Assay outcomes from PubChem BioAssay.
PREPL inh – inhibitors of human prolyl oligopeptidase-like enzyme PREPL; recombinant PREPL, fluorescence polarization activity-based probe; AID 2751; Q4J6C6; 320,000 compounds, 0.68% hits; inhibition, % at 5.96 µM; in the data active = inhibition above about 43%
Target sequence (Q4J6C6 whole entry, looked up): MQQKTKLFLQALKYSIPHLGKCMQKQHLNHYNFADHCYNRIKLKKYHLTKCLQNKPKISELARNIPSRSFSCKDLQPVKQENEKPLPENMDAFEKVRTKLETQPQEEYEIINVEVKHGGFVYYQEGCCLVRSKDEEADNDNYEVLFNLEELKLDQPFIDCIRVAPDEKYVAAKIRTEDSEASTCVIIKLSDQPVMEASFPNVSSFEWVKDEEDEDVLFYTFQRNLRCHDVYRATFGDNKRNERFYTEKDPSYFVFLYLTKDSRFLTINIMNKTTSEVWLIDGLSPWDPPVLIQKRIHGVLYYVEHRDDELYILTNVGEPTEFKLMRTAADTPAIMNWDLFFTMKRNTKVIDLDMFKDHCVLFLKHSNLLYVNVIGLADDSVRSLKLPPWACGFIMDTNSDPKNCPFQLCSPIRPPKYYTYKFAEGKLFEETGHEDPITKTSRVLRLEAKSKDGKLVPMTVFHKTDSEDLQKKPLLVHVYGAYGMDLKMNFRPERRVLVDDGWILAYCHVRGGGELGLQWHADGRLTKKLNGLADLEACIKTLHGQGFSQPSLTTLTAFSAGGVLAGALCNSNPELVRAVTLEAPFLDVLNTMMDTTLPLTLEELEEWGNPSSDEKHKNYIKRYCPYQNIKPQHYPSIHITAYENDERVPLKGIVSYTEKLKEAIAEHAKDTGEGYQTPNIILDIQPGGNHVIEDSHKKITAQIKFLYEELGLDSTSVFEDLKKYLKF
iPSC survival up – hiPSC single-cell survival enhancement. ATPlite luminescence; 100% = ROCK inhibitor wells, 0% = DMSO. survival enhancement, % at 20 µM. 360,000 compounds, 0.044% hits; in the data active = survival enhancement above about 18%;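 also: cells exposed to compounds for 16 hours before the ATP read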
TbMetRS inhib – Trypanosoma brucei MetRS inhibition | inhibition, % at 11.9 µM | purified T. brucei MetRS, ATP depletion, Kinase-Glo luminescence | 360,000 compounds, 0.4% hits;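 active = inhibition above a per-plate cutoff of the control wells' mean inhibition plus 3 SD, cut at about 5.5% in these data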
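assay system = parasite MetRS enzyme | timing = 15 min preincubation, 2 h reaction, all 25 °C | evaluation = percent inhibition relative to median high and low control wells | medium = HEPES buffer containing pyrophosphatase, BSA, spermine, DTT | compound = single dose, 11.9 µM final nominal, 0.9% final DMSO | detection = Kinase-Glo luminescence, ATP depletion format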
MT1-MMP act inh – blocks activation of human MT1-MMP. 360,000 compounds, 0.061% hits. AID 651647. P50281. GFP/RFP ratio change, % at 20 µM. HT1080 RFP-PRO-GFP cells, GFP/RFP ratio fluorescence, overnight; percent of plate control window, DMSO zero;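 active = GFP/RFP ratio change of at least 30% with cell ATP level not reduced by more than half and red fluorescence within 50% of control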
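Assay system: RFP-PRO-GFP reporter HT1080 cells; read-out basis: GFP/RFP fluorescence ratio; benchmarks: DMSO wells and RFP-L50D-GFP cells; doses: 20 µM single dose, 1% DMSO; schedule: overnight cell settling, then overnight compound exposure, 37 °C, 5% CO2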
eLon inh – inhibitors of E. coli Lon protease | inhibition, % at 7.94 µM | 360,000 compounds, 0.42% hits | purified E. coli Lon protease, fluorescence polarization | P0A9M0; in the data active = inhibition above about 13%, passing the limit was not always enough
SKN-1 block – C. elegans SKN-1 inhibition. AID 624304. C. elegans VP596 Pgst-4::GFP/RFP ratio, acrylamide-induced, 24 h. inhibition, % at 21.8 µM. 360,000 compounds, 0.49% hits;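 active = interference check ratio from 0.5 to 1.5 plus GFP to RFP signal ratio inhibition reaching or exceeding a fixed threshold, cut at about 30% in these data, passing the limit was not always enough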
Each line names hits and unclear results; the compound was inactive in the other large screens. Sampled rows, rich in hits. Any-hit rate of the full collection: about 1.8%.

Cc1ccc(NC(=O)CSc2nc(N)cc(=O)[nH]2)cc1S(=O)(=O)N1CCCCCC1	SKN-1 block 53
Cc1ccc(CN2CCC(n3nccc3NC(=O)c3ccccc3C)CC2)o1	SKN-1 block 35.5
CCOC(=O)CC1C(=O)NCCN1c1nc2ccc(C)cn2c(=O)c1/C=C1\SC(=S)N(CC(C)C)C1=O (centres undefined)	SKN-1 block 42.4
O=C(COC(=O)CCC1CCCC1)Nc1ccc(Cl)cn1	SKN-1 block 41
Oc1c(/C=N/c2ncn[nH]2)ccc2ccccc12	none
Cc1cccc(NC(=O)/C=C/c2ccc([N+](=O)[O-])s2)c1	none
COc1ccc(N2CCN(C(=O)CCNS(=O)(=O)c3ccccc3)CC2)cc1	none
CCn1c(CSc2nnc(-c3cccnc3)n2-c2ccccc2C)nc2cc(C(=O)O)ccc21	PREPL inh 49.3 (no result: iPSC survival up, TbMetRS inhib, MT1-MMP act inh, eLon inh, SKN-1 block)
Cc1cc2nc(-c3ccc(SCC(=O)Nc4ccc(S(=O)(=O)N5CCCC5)cc4)nc3)[nH]c2cc1C	none
COc1cc(SC)ccc1C(=O)Nc1nccs1	SKN-1 block 44.2
C=CCNc1nc(-c2ccc([N+](=O)[O-])cc2)cs1	SKN-1 block 51
Fc1ccc(-c2cnc(-c3cccs3)o2)cc1	SKN-1 block 92
COC(=O)c1ccc(CC2(C)C(=O)Nc3ccc(-c4cccc(C(F)(F)F)c4)cc32)o1 (centres undefined)	SKN-1 block 39.1 (no result: PREPL inh)
Cc1ccc(S(=O)(=O)C[C@@H]2OC[C@H](Cc3ccccc3)N2S(=O)(=O)c2ccc(C)cc2)cc1	none (no result: PREPL inh, iPSC survival up, eLon inh)
CO/N=C(\c1nonc1N)N1CCN(c2ccc([N+](=O)[O-])cc2Cl)CC1	TbMetRS inhib 7.0
CN(C)c1ccc(/C=C(/C#N)C(=O)Nc2nc3c(s2)CCN(Cc2ccccc2)C3)cc1	SKN-1 block 47.6 (no result: PREPL inh)
Fc1ccc(-c2nnc(-c3ccc4ccccc4c3)o2)cc1	SKN-1 block 43.1 (no result: PREPL inh)
Cc1ccccc1Nc1ncccc1C(=O)N1CCOCC1	eLon inh 56.5
O=C(COc1ccccc1)Nc1nc2ccccc2[nH]1	none
CCCCCCCCC[n+]1cccc2c3ccccc3ccc21	TbMetRS inhib 5.7
Oc1cccc(C(O)CNCc2ccc(OCc3ccc(Cl)cc3Cl)cc2)c1 (centres undefined)	none
Cc1ccccc1NC(=O)CCC(=O)OCC(=O)c1cccc([N+](=O)[O-])c1	SKN-1 block 37.2
Nc1sccc1C(=O)NCc1ccccc1	SKN-1 block 38.5 (no result: PREPL inh, iPSC survival up, eLon inh)
CN1CCC(N(C)C(=O)c2ccc(Cl)c(S(=O)(=O)Nc3cc(Cl)ccc3Cl)c2)CC1	none
O=C(O)c1ccccc1C(=O)NCC(O)COCC1CC=CCC1 (centres undefined)	iPSC survival up 28.3
O=C(NC12CC3CC(CC(C3)C1)C2)c1ccc(-c2ccccc2Cl)o1	eLon inh 19.5
CC(C)[C@H](NC(=O)N1CC(=O)Nc2ccccc21)C(=O)N1CCC(C(=O)O)CC1	none
CCOC(=O)C1CCCN(C(=O)CC(c2ccccc2)c2ccccc2)C1 (centres undefined)	none
CCNC1=C(Cl)C(=O)c2ccccc2C1=O	SKN-1 block 37
Cc1ccsc1/C=N/N=C/c1sccc1C	none
CN=C1S/C(=C\c2ccc(SC)cc2)C(=O)N1C	none
Cc1ccc(NS(=O)(=O)c2ccc3c(c2)CC(=O)N3)c(C)c1	iPSC survival up 30.7
O=C(NC12CC3CC(CC(C3)C1)C2)c1ccc(-c2ccc(Cl)cc2)o1	none
Cc1cccc(C)c1OCC(O)CN(Cc1ccccc1O)C1CCCCC1 (centres undefined)	SKN-1 block 37.4
Cc1ccc(C)c(Cn2c(=O)n(C)c(=O)c3sccc32)c1	none
